{
  "source": "paper PMC2964879",
  "about": "(Biochemistry, 2010)",
  "key": {"holo-BasF": {"test_system": "holo-BasF", "assay": "ESI-TOF mass spectrometry of aryl acid loading onto holo-BasF by BasE", "format": "biochemical, A. baumannii AB900", "conditions": "50 μM holo-BasF, 200 nM BasE, 250 μM aryl acid, 16 hours", "how_it_was_run": "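His-tagged BasF from A. baumannii AB900, expressed in E. coli, made holo in vitro with Sfp and CoA, then anion-exchange purified. Apo- and holo-BasF in the same buffer were reference samples. Samples were diluted in 50:50 water:acetonitrile with 0.1% formic acid and injected directly for ESI-TOF MS.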"}, "BasE [1]": {"molecular_target": "T1, BasE (Acinetobacter baumannii, UniProt A0A0D5YGP3)", "conditions": "for kcat, fold decrease relative to DHB / specificity constant, fold lower than DHB: relative to DHB; for KM, fold change relative to DHB: relative to DHB (increase in KM)"}, "MbtA": {"test_system": "MbtA", "conditions": "cited from earlier work"}, "BasE [2]": {"molecular_target": "T1, BasE", "assay": "Kinetic inhibition experiments with the continuous coupled assay", "format": "biochemical, A. baumannii ATCC17978"}, "[3]": {"test_system": "coupling enzymes inorganic pyrophosphatase and purine nucleoside phosphorylase", "assay": "Counter-test on the coupling enzymes of the continuous assay", "format": "biochemical", "conditions": "200 μM; data not shown"}, "BasE [4]": {"molecular_target": "BasE", "conditions": "read-out: dissociation constant Kia; nonvaried substrate in eq 2; cited from earlier work"}, "BasE [5]": {"test_system": "BasE", "conditions": "ATP-PPi exchange, saturating ATP; cited from earlier work"}, "A. baumannii": {"test_system": "A. baumannii", "assay": "Antibacterial activity", "format": "cell-based"}, "EntE": {"test_system": "EntE", "conditions": "cited from earlier work"}, "BasE [6]": {"molecular_target": "T1, BasE", "assay": "Fluorescence polarization displacement assay, BasE-AB900", "format": "binding, A. baumannii AB900", "conditions": "read-out: KD (FP) of the fluorescent probe"}, "BasE [7]": {"molecular_target": "T1, BasE", "assay": "Fluorescence polarization displacement assay, BasE-ATCC", "format": "binding, A. baumannii ATCC17978", "conditions": "read-out: KD (FP) of the fluorescent probe"}},
  "data": [
    {"molecule": "O=C(O)c1ccccc1O", "note": "[SAL, 2-hydroxybenzoic acid]", "values": [
      {"measurement": "loading", "setting": "holo-BasF", "value": "partial"},
      {"measurement": "kcat, fold decrease relative to DHB", "setting": "BasE [1]", "value": "~3", "unit": "fold"},
      {"measurement": "specificity constant, fold lower than DHB", "setting": "BasE [1]", "value": "approximately 6 fold"},
      {"measurement": "KM, fold change relative to DHB", "setting": "BasE [1]", "value": "approximately 2 fold"}
    ]},
    {"molecule": "O=C(O)c1cccc(O)c1", "note": "[Compound 3-HBA, 3-hydroxy benzoic acid]", "values": [
      {"measurement": "loading", "setting": "holo-BasF", "value": "partial"},
      {"measurement": "specificity constant, fold lower than DHB", "setting": "BasE [1]", "value": 60, "unit": "fold"}
    ]},
    {"molecule": "Nc1nc(-c2ccccc2)nc2c1ncn2[C@@H]1O[C@H](COS(=O)(=O)NC(=O)c2ccccc2O)[C@@H](O)[C@H]1O", "note": "[5′-O-[N-(2-hydroxybenzoyl)sulfamoyl]-2-phenyladenosine]", "values": [
      {"measurement": "binding constant", "setting": "MbtA", "value": "subnanomolar"}
    ]},
    {"molecule": "O=C(O)c1cc(-c2ccccc2)nc2c1cnn2Cc1ccncc1", "note": "[Compound 8, 6-phenyl-1-(pyridin-4-ylmethyl)-1H-pyrazolo[3,4-b]pyridine-4-carboxylic acid]", "values": [
      {"measurement": "modality of inhibition with respect to DHB and ATP", "setting": "BasE [2]", "value": "competitive inhibition with respect to both substrates"},
      {"measurement": "slow binding inhibition", "setting": "BasE [2]; 10 min pre-incubation at 25 °C, data not shown", "value": "did not exhibit slow binding inhibition"},
      {"measurement": "inhibition of the coupling enzymes", "setting": "[3]", "value": "did not inhibit"}
    ]},
    {"molecule": "Nc1ncnc2c1ncn2[C@@H]1O[C@H](COP(=O)(O)OP(=O)(O)OP(=O)(O)O)[C@@H](O)[C@H]1O", "note": "[ATP]", "values": [
      {"measurement": "kcat", "setting": "BasE [1]; substrate of BasE, coupled assay, 25 °C, pH 8.0", "value": "2.8 ± 0.2", "unit": "s⁻¹"},
      {"measurement": "Km", "setting": "BasE [1]; substrate of BasE, coupled assay, 25 °C, pH 8.0, nonvaried substrates saturating", "value": "300 ± 71", "unit": "µM"}
    ]},
    {"molecule": "O=C(O)c1cccc(O)c1O", "note": "[DHB, 2,3-dihydroxybenzoic acid]", "values": [
      {"measurement": "loading", "setting": "holo-BasF", "value": "full"},
      {"measurement": "Kd", "setting": "BasE [4]", "value": 2630, "unit": "nM"},
      {"measurement": "Km", "setting": "BasE [5]", "value": 1.5, "unit": "µM"},
      {"measurement": "kcat", "setting": "BasE [5]", "value": 3.5, "unit": "s⁻¹"}
    ]},
    {"molecule": "CCCCCCCCCCCCc1cn(-c2nc(N)c3ncn([C@@H]4O[C@H](COS(=O)(=O)NC(=O)c5ccccc5O)[C@@H](O)[C@H]4O)c3n2)nn1", "note": "[Compound 7, 2-(4-n-dodecyl-1,2,3-triazol-1-yl)-5′-O-[N-(2-hydroxybenzoyl)sulfamoyl]adenosine]", "values": [
      {"measurement": "MIC", "setting": "A. baumannii; Acinetobacter baumannii", "value": "~15", "unit": "µM"},
      {"measurement": "antibacterial activity", "setting": "A. baumannii; iron replete conditions", "value": "inactive"}
    ]},
    {"molecule": "Nc1ncnc2c1ncn2[C@@H]1O[C@H](COS(=O)(=O)NC(=O)c2cccc(O)c2O)[C@@H](O)[C@H]1O", "note": "[Compound 5, 5′-O-[N-(2,3-dihydroxybenzoyl)sulfamoyl]adenosine]", "values": [
      {"measurement": "inhibition of EntE (inhibition and dissociation constants, in words)", "setting": "EntE", "value": "slow tight-binding picomolar inhibitors"},
      {"measurement": "antibacterial activity against A. baumannii", "setting": "A. baumannii; unpublished results, D. Wilson and C. Aldrich", "value": "do not possess any antibacterial activity"}
    ]},
    {"molecule": "Nc1ncnc2c1ncn2[C@@H]1O[C@H](COS(=O)(=O)NC(=O)c2ccccc2O)[C@@H](O)[C@H]1OCCOCCOCCNC(=O)c1ccc2c(c1)C(=O)OC21c2ccc(O)cc2Oc2cc(O)ccc21", "note": "[Compound 9, 2′-O-{2-[2-(2-{[(fluorescein-5-yl)carbonyl]amino}ethoxy)ethoxy]ethoxy}-5′-O-[N-(2-hydroxybenzoyl)sulfamoyl]adenosine]", "values": [
      {"measurement": "Kd", "setting": "BasE [6]", "value": "144 ± 9", "unit": "nM"},
      {"measurement": "Kd", "setting": "BasE [7]", "value": "84 ± 6", "unit": "nM"}
    ]},
    {"molecule": "O=C(O)c1ccccc1", "note": "[BA, benzoic acid]", "values": [
      {"measurement": "loading", "setting": "holo-BasF", "value": "partial"},
      {"measurement": "kcat, fold decrease relative to DHB", "setting": "BasE [1]", "value": "~10", "unit": "fold"},
      {"measurement": "specificity constant, fold lower than DHB", "setting": "BasE [1]", "value": "three orders of magnitude"},
      {"measurement": "KM, fold change relative to DHB", "setting": "BasE [1]", "value": "~100", "unit": "fold"}
    ]}
  ]
}
